Bioassay records from PubChem.
Only some compounds are listed: those with a hit (about 3% of all), similar ones and a draw of the others.
DDE Tn7 FP inh: inhibitors of Tn7 peptide binding to human fibrin DD(E); FP displacement of FITC-Tn7 peptide from fibrin DD(E); 0% = median of compound wells per plate; P02675; inhibition, % at 8.3 µM; 0.13% of 370,000 active;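 active = inhibition above the mean of compounds falling within the control limits plus 3 SD of them, cut at about 14% in these data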
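Test system – human fibrin DD(E) · Times – 10 min preincubation, 3 h with tracer, room temperature · Detection – fluorescence polarization of the labelled Tn7 tracer · Measure – percent inhibition normalized to high-control wells · Benchmarks – high control wells with 10 µM unlabelled Aha-Tn7 peptide (full inhibition) · Repeats – singlicate testing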
DDE Tn6 FP inh: disrupts Tn6 cyclic peptide binding to fibrin D-Dimer-E complex | 0.21% of 370,000 active | Fibrin DD(E) TRITC-Tn6 fluorescence polarization displacement | inhibition, % at 8.3 µM | P02675;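 active = inhibition above a per-campaign cutoff: mean of compounds within control limits plus 3 SD, cut at about 15% in these data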
NRP1-CendR mod: NRP-1/CendR interaction modulation. FAM-RPARPAR peptide binding to NRP-1, fluorescence polarization. 0.85% of 360,000 active. inhibition, % at 25 µM. O14786. AID 602438;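 active = inhibition or corrected inhibition above about 18%, plus a signal ratio from 0.5 to 1.5, limit read from the data, passing the limit was not always enough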
PLC-gamma1 inh: PLC-gamma1 (human) inhibition, primary screen; P19174; purified PLC-gamma1, fluorogenic substrate, fluorescence; inhibition, % at 12.2 µM; 0.84% of 370,000 active; AID 720700; in the data active = inhibition above about 9.5%
KLK7 zymogen act: proKLK7 (human) activation, primary screen | P49862 | purified proKLK7, EDANS-DABCYL substrate fluorescence; 100% is mature enzyme control, 0% vehicle | activation, % at 7 µM | 0.9% of 370,000 active | AID 652039;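 active = activation above the mean of all tested compounds plus 3 SD, computed per campaign excluding outliers beyond control limits, cut at about 13% in these data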
PLCb3 inh: inhibitors of human phospholipase C beta3 | 0.18% of 370,000 active | inhibition, % at 12.2 µM | Purified PLC-beta3, fluorogenic substrate, fluorescence | Q01970; in the data active = inhibition above about 11%
Target sequence (Q01970 whole entry, looked up): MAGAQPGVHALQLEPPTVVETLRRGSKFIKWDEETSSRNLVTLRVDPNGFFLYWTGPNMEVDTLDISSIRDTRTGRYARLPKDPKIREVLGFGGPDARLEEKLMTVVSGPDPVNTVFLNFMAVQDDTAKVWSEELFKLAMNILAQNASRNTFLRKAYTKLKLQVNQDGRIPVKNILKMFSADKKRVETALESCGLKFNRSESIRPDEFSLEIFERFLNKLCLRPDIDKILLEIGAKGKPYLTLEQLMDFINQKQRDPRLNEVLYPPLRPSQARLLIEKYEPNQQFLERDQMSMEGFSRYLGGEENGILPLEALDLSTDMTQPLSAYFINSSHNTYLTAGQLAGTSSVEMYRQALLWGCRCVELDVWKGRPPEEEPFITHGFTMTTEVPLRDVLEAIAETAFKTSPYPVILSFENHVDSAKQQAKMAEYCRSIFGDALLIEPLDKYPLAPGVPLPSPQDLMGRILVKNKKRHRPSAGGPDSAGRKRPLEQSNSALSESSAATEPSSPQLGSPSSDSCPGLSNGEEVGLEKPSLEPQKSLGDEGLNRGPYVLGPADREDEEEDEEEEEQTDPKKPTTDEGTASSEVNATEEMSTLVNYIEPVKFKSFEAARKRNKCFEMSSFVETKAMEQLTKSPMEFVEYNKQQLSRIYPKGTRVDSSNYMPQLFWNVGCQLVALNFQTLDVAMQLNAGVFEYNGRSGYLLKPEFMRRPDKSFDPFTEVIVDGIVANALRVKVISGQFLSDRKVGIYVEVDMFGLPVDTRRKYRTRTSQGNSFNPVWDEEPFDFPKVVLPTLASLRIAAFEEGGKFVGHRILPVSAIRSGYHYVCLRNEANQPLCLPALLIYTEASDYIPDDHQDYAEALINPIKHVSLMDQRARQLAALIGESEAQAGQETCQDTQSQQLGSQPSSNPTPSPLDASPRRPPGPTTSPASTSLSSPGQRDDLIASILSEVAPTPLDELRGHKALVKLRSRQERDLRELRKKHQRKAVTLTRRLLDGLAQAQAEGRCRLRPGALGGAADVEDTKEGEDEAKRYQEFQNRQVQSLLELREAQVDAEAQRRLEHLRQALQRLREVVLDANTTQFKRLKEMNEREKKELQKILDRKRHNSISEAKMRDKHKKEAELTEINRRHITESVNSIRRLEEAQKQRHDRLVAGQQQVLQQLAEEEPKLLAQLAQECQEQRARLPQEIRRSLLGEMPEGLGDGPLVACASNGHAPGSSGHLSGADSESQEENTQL
KLK7 act conf: confirmation of human kallikrein-7 zymogen activators; 68% of 3,200 active; purified proKLK7, EDANS-DABCYL substrate fluorescence; scaled: vehicle 0, mature enzyme 100; activation, % at 7 µM; shares compounds with KLK7 zymogen act;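 active = activation, as change over the incubation, above the mean of all tested compounds plus 3 SD, cut at about 13% in these data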
EDANS-DABCYL int: fluorescence interference counter-screen for KLK7 activators | shares compounds with KLK7 zymogen act | EDANS-DABCYL substrate fluorescence interference, no enzyme, 4 h; solvent 0%, active enzyme control 100% | activation, % at 7 µM | 80% of 3,200 active;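 active = activation above the all-compound mean plus 3 SD, ignoring values outside control-based bounds, cut at about 4.8% in these data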;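 also: value is the 4 h activation minus the activation read at time zero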
EDANS interf: counter-screen for kallikrein-7 activators: EDANS-DABCYL interference, dose response; EC50, µM; 20% of 250 active; AID 720493; shares compounds with KLK7 zymogen act; EDANS-DABCYL peptide fluorescence interference, no enzyme;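 active = compounds that raise the fluorescence signal in this interference counterscreen, with EC50 at or below 10 µM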;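 also: intact quenched peptide substrate alone read at 355 nm excitation and 520 nm emission; signal is fluorescence gain from T0 to T4 after four hours at room temperature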
Of the large screens only hits and unclear results are named; the others gave an inactive call (follow-up assays come after a bar, where shown).

CN1/C(=N\O)c2cccc3cccc1c23	KLK7 zymogen act 20.8 | KLK7 act conf 40.1 | EDANS-DABCYL int 50.6
Cc1c(CC(=O)NCCC(=O)O)c(=O)oc2cc3occ(-c4ccccc4)c3cc12	none
CC1=NN(c2ccccc2)C(=O)/C1=C/c1cccc(C)c1	none
COc1ccc(-c2cc(C#N)nc(Cl)n2)cc1	none
CCc1cc2c(CN3CCN(CC)CC3)cc(=O)oc2cc1O	KLK7 zymogen act 70.6 | KLK7 act conf 73.2 | EDANS-DABCYL int 74.6
COc1ccc2cc(C(=O)C3CCCN(C(=O)c4cccnc4)C3)ccc2c1 (stereo unspecified)	KLK7 zymogen act 22.4 | KLK7 act conf 57.2 | EDANS-DABCYL int 46.7 | EDANS interf inactive
COc1cc(/C=C/C(=O)N2C(=O)c3cccc(N)c3C2=O)cc(OC)c1OC	KLK7 zymogen act 21 | KLK7 act conf 307 | EDANS-DABCYL int 297
CCC(C)NS(=O)(=O)c1ccc2[nH]c(=O)oc2c1 (stereo unspecified)	none (no result: NRP1-CendR mod)
Cc1c(Cc2ccccc2)c(=O)oc2cc(O)ccc12	KLK7 zymogen act 88.0 | KLK7 act conf 71.0 | EDANS-DABCYL int 80.5
Cc1c(C)c2c(OCC(=O)NCc3ccncc3)cc3c(c2oc1=O)CCC(C)(C)O3	none
CC(C)OCCCn1c(=N)c(C(N)=S)cc2c(=O)n3ccccc3nc21	KLK7 zymogen act 22 | KLK7 act conf inactive | EDANS-DABCYL int 4.3
Cc1oc2c(C)c3oc(=O)c(CCC(=O)NCCCCCC(=O)O)c(C)c3cc2c1C	KLK7 zymogen act 21 | KLK7 act conf 14 | EDANS-DABCYL int 9.3 | EDANS interf inactive
O=c1oc2c(CN3CCOCC3)c(O)ccc2c2c1CCC2	KLK7 zymogen act 70 | KLK7 act conf 68 | EDANS-DABCYL int 72
CCOC(=O)c1cc2c(=O)n3cccc(C)c3nc2n(Cc2ccco2)c1=NC(=O)c1ccc(C)cc1	none (no result: DDE Tn7 FP inh, DDE Tn6 FP inh, PLC-gamma1 inh, KLK7 zymogen act, PLCb3 inh)
c1ccc2nc(-c3ccc(N4CCOCC4)cc3)ccc2c1	none
Cc1ccc(NC(=O)c2ccc(Cl)cc2[N+](=O)[O-])nc1	none
C[C@@H]1/C=C/CC(=O)N[C@H](c2cccc(Br)c2)[C@H](C)/C=C/CC(=O)N[C@@H]1c1cccc(Br)c1	none (no result: NRP1-CendR mod)
O=C(CN1C(=O)NC2(CCCCC2)C1=O)Oc1ccc2ccc(=O)oc2c1	KLK7 zymogen act 127.0 | KLK7 act conf 62.0 | EDANS-DABCYL int 65.4
COc1cccc2cccc(/C=N/n3cnnc3)c12	KLK7 zymogen act 15 | KLK7 act conf 15 | EDANS-DABCYL int 10 | EDANS interf inactive
Cc1cccc(C(=O)Nc2ccc(C(=O)/C=C/c3cccnc3)cc2)c1	none
CC(C)OC(=O)CC(=O)CSc1nc2c(c(-c3cccs3)c1C#N)CCC2	KLK7 zymogen act 15 | KLK7 act conf inactive | EDANS-DABCYL int 12
O=C(Nc1ccccc1F)c1cc2c(s1)-c1ccccc1S(=O)(=O)C2	KLK7 zymogen act 89 | KLK7 act conf 60 | EDANS-DABCYL int 93
COC(=O)[C@]12C[C@H](CC(=O)NCc3cccc(C(F)(F)F)c3)C(=O)N(Cc3cccc4ccccc34)C1=C[C@H](COCc1ccccc1)O[C@@H]2C	none (no result: NRP1-CendR mod)
Cc1cccn2c(=O)c3cc(C(=O)NC4CCCC4)c(=N)n(CCCN4CCOCC4)c3nc12	KLK7 zymogen act 35 | KLK7 act conf inactive | EDANS-DABCYL int 12
CC[C@]12c3[nH]c4cc(-c5ccco5)ccc4c3CCN1C(=O)[C@@H](CC(=O)NCCC1=CCCCC1)C[C@@H]2C(=O)N1CCN(C(=O)C2CC2)CC1	KLK7 zymogen act 30.3 | KLK7 act conf 13.6 | EDANS-DABCYL int 17.0
Cc1c(O)ccc2c(CN3CCN(CCO)CC3)cc(=O)oc12	KLK7 zymogen act 66.2 | KLK7 act conf 68.1 | EDANS-DABCYL int 69.4
COc1cc2c(cc1OC)CN(C(=O)c1ccccc1C(=O)O)CC2	KLK7 zymogen act 16 | KLK7 act conf inactive | EDANS-DABCYL int 5.2
C[C@H]1/C=C/CC(=O)N[C@@H](c2ccc3ccccc3c2)[C@@H](C)/C=C/CC(=O)N[C@H]1c1ccc2ccccc2c1	none (no result: NRP1-CendR mod)
COc1ccc2oc(-c3ccco3)cc(=O)c2c1	KLK7 zymogen act 57 | KLK7 act conf 74 | EDANS-DABCYL int 71
CCN(CC)Cc1c(O)ccc2c(-c3ccccc3)cc(=O)oc12	KLK7 zymogen act 22 | KLK7 act conf 23 | EDANS-DABCYL int 29
COc1ccc(/C=C2/C(=O)N(c3ccccc3)N=C2C)cc1	none (no result: DDE Tn7 FP inh, DDE Tn6 FP inh, PLC-gamma1 inh, KLK7 zymogen act, PLCb3 inh)
COc1cc2c(cc1OC)-c1cc(OCc3cccnc3)nc(=O)n1CC2	KLK7 zymogen act 61 | KLK7 act conf 63 | EDANS-DABCYL int 65
COc1ccc(OC)c(/C=C/C(=O)N2C(=O)c3cccc(N)c3C2=O)c1	KLK7 zymogen act 44 | KLK7 act conf 654 | EDANS-DABCYL int 689
Cc1ccc(C2Nc3ccccc3C(=O)N2CCCN2CCOCC2)cc1 (stereo unspecified)	KLK7 zymogen act 23 | KLK7 act conf inactive | EDANS-DABCYL int inactive
CC(C)N(CCC(=O)c1ccc2ccccc2c1)Cc1ccccc1	KLK7 zymogen act 14 | KLK7 act conf 15 | EDANS-DABCYL int 18
COC(=O)[C@]12C[C@H](CC(=O)NCc3ccc(OC)c(OC)c3)C(=O)N(Cc3ccc(Cl)cc3Cl)C1=C[C@H](C(C)(C)C)O[C@@H]2C	none (no result: NRP1-CendR mod)
Nc1ccc(-c2nc3c(ccc4ccccc43)[nH]2)cc1	KLK7 zymogen act 54 | KLK7 act conf 74 | EDANS-DABCYL int 74
Cc1ccc(C(=O)Nc2ncccc2C)o1	none
COc1ccc(CN2C(=O)CSCCC2(C)c2nnnn2-c2c(C)cccc2C)cc1 (stereo unspecified)	none (no result: NRP1-CendR mod)
c1ccc2cc3[nH]c(CNc4nc(N5CCOCC5)nc5c4ncn5-c4ccsc4)nc3cc2c1	none (no result: NRP1-CendR mod, KLK7 zymogen act)
CCC[C@H]1[C@@H](OC(=O)NCc2ccc(C)o2)CC[C@@]23CCCN2C(=O)CCC[C@@H]13	none (no result: NRP1-CendR mod, KLK7 zymogen act)
CNc1oc(/C=C/c2ccccc2)nc1C#N	KLK7 zymogen act 80 | KLK7 act conf 64 | EDANS-DABCYL int 68
O=C(NCc1ccco1)C1CCCN(S(=O)(=O)c2ccccc2[N+](=O)[O-])C1 (stereo unspecified)	none (no result: NRP1-CendR mod)
CC1CN(C(=O)c2cc3c(=O)n4ccccc4nc3n2C)CC(C)O1 (stereo unspecified)	KLK7 zymogen act 79.1 | KLK7 act conf 75.2 | EDANS-DABCYL int 70.7
COC(=O)CC(=O)CSc1nc2c(cc1C#N)CCC2	none
